Measured values gathered from unrelated publications.
Protocols differ between the studies behind these lines.
PIK3CG: Phosphatidylinositol 4,5-bisphosphate 3-kinase catalytic subunit gamma isoform (PIK3CG, Homo sapiens, UniProt P48736)
SCTR: Secretin receptor (SCTR, Homo sapiens, UniProt P47872)
DHODH: Dihydroorotate dehydrogenase (quinone), mitochondrial (DHODH, Homo sapiens, UniProt Q02127)
SHMT2: Serine hydroxymethyltransferase, mitochondrial (SHMT2, Homo sapiens, UniProt P34897)
PTGS2: Prostaglandin G/H synthase 2 (PTGS2, Homo sapiens, UniProt P35354)

SMILES | target | test | measurement | result
COc1cc2ncnc(N(C)c3ccc4c(c3)/C(=C/c3cccc(Cl)c3)C(=O)N4C)c2cc1OC | PIK3CG | enzyme activity, inhibitor, ADP detection | IC50 | 118 nM
CC1=NN(/C(=N/c2nnc(C)s2)Nc2ccc(C)c(C)c2)C(c2ccc(F)cc2)S1 (centres unmarked) | SCTR | cAMP, agonist, TR-FRET | EC50 | 800 nM
CNC[C@H](O)c1cccc(O)c1 | Alpha-1D adrenergic receptor (ADRA1D, Homo sapiens, UniProt P25100) | calcium signal, agonist | EC50 | 17.4 nM
Cc1nc(Nc2ccc3c(c2)CC(=O)N3)c2ccccc2n1 | PIK3CG | enzyme activity, inhibitor, ADP detection | IC50 | 568 nM
CC1=NN(/C(=N\c2cccnc2)Nc2nnc(C)s2)C(c2ccc(C)cc2)S1 (centres unmarked) | SCTR | cAMP, agonist, TR-FRET | EC50 | > 50000 nM
Cc1c(C(=O)OC2CC2)nn(C)c1Cc1ccc(C(F)(F)F)nc1 | DHODH | enzyme activity, inhibitor | IC50 | > 100000 nM
CN[C@H]1CC[C@@H](c2ccc(Cl)c(Cl)c2)c2ccccc21 | SHMT2 | binding, MST | Kd | 12000 nM
CCCc1cc(C(=O)Nc2ccc(C(C)=O)cc2)c(NC(=O)c2ccccc2)s1 | PTGS2 | enzyme activity, inhibitor | IC50 | 1230 nM
CCn1cc(C2CC2)c2c(CN3CCC(C)(F)CC3)n(C)nc2c1=O | DHODH | enzyme activity, inhibitor, absorbance | IC50 | > 100000 nM
O=C(/C=C/c1ccc(O)c(O)c1)O[C@@H]1C[C@](O)(C(=O)O)C[C@@H](O)[C@H]1O | PTGS2 | enzyme activity, inhibitor, fluorescence | IC50 | 30000 nM
Cn1nc2c(=O)n(C3CC3)nc(C3CC3)c2c1Cc1ccc(C(F)(F)F)c(F)c1 | DHODH | enzyme activity, inhibitor | IC50 | 2300 nM
Cc1nc(N(C)c2ccc3c(c2)/C(=C/c2ccccc2Cl)C(=O)N3C)c2ccccc2n1 | PIK3CG | enzyme activity, inhibitor, ADP detection | IC50 | 105 nM
CCn1ccc2c(Cc3ccc(C(F)(F)F)nc3)n(C)nc2c1=O | DHODH | enzyme activity, inhibitor, absorbance | IC50 | > 100000 nM
Cc1nc(Nc2ccc3c(c2)/C(=C/c2ccccc2Cl)C(=O)N3)c2ccccc2n1 | PIK3CG | enzyme activity, inhibitor, ADP detection | IC50 | 34.5 nM
CC1=NN(/C(=N/c2nnc(C)s2)Nc2ccc(C)c(C)c2)C(c2ccc(-c3cccc(C(F)(F)F)c3)cc2)S1 (centres unmarked) | SCTR | cAMP, agonist, TR-FRET | EC50 | 500 nM
COc1cc2ncnc(Nc3ccc4c(c3)/C(=C/c3ccccc3)C(=O)N4C)c2cc1OC | PIK3CG | enzyme activity, inhibitor, ADP detection | IC50 | 194 nM
NC(=O)c1cccc(C#CCN(CC[C@H](N)C(=O)O)C[C@H]2O[C@@H](n3cnc4c(N)ncnc43)[C@H](O)[C@@H]2O)c1 | SHMT2 | binding, MST | Kd | 66000 nM
